Results: ChEMBL document CHEMBL3763021 (Eur J Med Chem, 2016)

What was measured:
LS174T [1] = test: Antitumor activity against human LS174T cells xenografted in BALB/C mouse assessed as tumor weight inhibition at 75 mg/kg, bid administered for 10 days measured twice per week; type: functional; settings: 240 h, read-out: TGI
Outline: (§1)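 Male BALB/c nude mice, 18–20 g, kept under SPF conditions. LS-174T cells at 2.5×10^7 cells/mL were injected s.c. into the right flank, and tumors were grown to about 100 mm3. Mice were randomized, n=6 treated and n=9 vehicle. Oral dosing ran qd or bid for 10 days; vehicle controls got the same volume of solvent. Tumor volume = length×width²/2, measured twice weekly. IR = (control − treated)/control for tumor weight or volume at day 10.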

[2] = Inhibition of Sonic-induced hedgehog signalling in mouse NIH3T3 cells after 48 hrs by Gli-luciferase reporter assay; type: cell-based; settings: NIH3T3, 48 h
Outline: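 NIH3T3 cells stably carrying a Gli-luciferase reporter were kept in DMEM with 10% FBS and 1 µg/mL puromycin, then seeded at 2×10^4 cells/well overnight at 37 °C. Compounds at 0.05–300 nM (8 concentrations) were added in medium with 0.5% FBS and 0.7 µg/mL Sonic Hh agonist, n=4 wells, for 48 h. Readout was the Firefly/Renilla luciferase ratio in lysates.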

[3] = Cmax in Sprague-Dawley rat at 1 mg/kg, iv by LC/MS/MS analysis; type: ADME, organism-based; parameters: dose 1 mg/kg, route intravenous; settings: in vivo
Outline: (§2)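 Male SD rats, 180–240 g, 3 per compound; single dose of 1 mg/kg iv or 5 mg/kg po, dosing volume 5 mL/kg. Blood was sampled from 2 min to 24 h and centrifuged at 4 °C. Plasma underwent protein precipitation, then LC/MS/MS in SRM mode with an internal standard. Parameters were derived by noncompartmental analysis.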

[4] = Cmax in Sprague-Dawley rat at 5 mg/kg, po by LC/MS/MS analysis; type: ADME, organism-based; parameters: dose 5 mg/kg, route oral; settings: in vivo; outline: as §2
[5] = AUC (0 to t) in Sprague-Dawley rat at 1 mg/kg, iv by LC/MS/MS analysis; type: ADME, organism-based; settings: in vivo
Outline: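 Male SD rats, 3 per compound, 180–240 g, single iv dose at 1 mg/kg, dosing volume 5 mL/kg. Blood sampled at 2, 5, 15, 30 min and 1, 2, 4, 6, 8, 10, 24 h, then centrifuged at 4 °C. Plasma protein-precipitated and analysed by LC/MS/MS in SRM mode with internal standard. AUC(0-t) obtained by noncompartmental analysis.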

[6] = AUC (0 to t) in Sprague-Dawley rat at 5 mg/kg, po by LC/MS/MS analysis; type: ADME, organism-based; settings: in vivo; outline: as §2
[7] = Apparent volume of distribution in Sprague-Dawley rat at 1 mg/kg, iv by LC/MS/MS analysis; settings: in vivo
Rattus norvegicus = test: Apparent volume of distribution in Sprague-Dawley rat at 5 mg/kg, po by LC/MS/MS analysis; settings: in vivo
[8] = Clearance in Sprague-Dawley rat at 1 mg/kg, iv by LC/MS/MS analysis; type: ADME, organism-based; settings: in vivo; outline: as §2
[9] = Clearance in Sprague-Dawley rat at 5 mg/kg, po by LC/MS/MS analysis; type: ADME, organism-based; settings: in vivo; outline: as §2
[10] = Mean resident time (0 to t) in Sprague-Dawley rat at 1 mg/kg, iv by LC/MS/MS analysis; type: ADME, organism-based; settings: in vivo; outline: as §2
[11] = Mean resident time (0 to t) in Sprague-Dawley rat at 5 mg/kg, po by LC/MS/MS analysis; type: ADME, organism-based; settings: in vivo; outline: as §2
[12] = Half life in Sprague-Dawley rat at 1 mg/kg, iv by LC/MS/MS analysis; type: ADME, organism-based; settings: in vivo; outline: as §2
[13] = Half life in Sprague-Dawley rat at 5 mg/kg, po by LC/MS/MS analysis; type: ADME, organism-based; settings: in vivo; outline: as §2
[14] = Oral bioavailability in Sprague-Dawley rat at 5 mg/kg; type: ADME, organism-based; settings: in vivo; outline: as §2
LS174T [15] = test: Antiproliferative activity against human LS174T cells after 72 hrs by CellTiter-Glo luminescent cell viability assay; type: functional, cell-based
Outline: (§3)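 Cells were grown in DMEM with 10% FBS, seeded at a density suited to each line, and left 24 h at 37 °C. Compounds were prepared in DMSO, diluted in medium over a concentration series starting at 100 µM, and applied for 72 h. CellTiter-Glo reagent was added for 30 min at room temperature before reading luminescence. IC50 came from four-parameter curve fitting.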

[16] = Antiproliferative activity against human PC3 cells after 72 hrs by CellTiter-Glo luminescent cell viability assay; type: functional, cell-based; settings: PC-3, 72 h; outline: as §3
[17] = Antiproliferative activity against human BxPC3 cells after 72 hrs by CellTiter-Glo luminescent cell viability assay; type: functional, cell-based; settings: BXPC-3, 72 h; outline: as §3
LS174T [18] = test: Antitumor activity against human LS174T cells xenografted in BALB/C mouse assessed as tumor weight inhibition at 18.75 mg/kg, bid administered for 10 days measured twice per week; type: functional; settings: 240 h, read-out: TGI; outline: as §1
LS174T [19] = test: Antitumor activity against human LS174T cells xenografted in BALB/C mouse assessed as tumor weight inhibition at 37.5 mg/kg, bid administered for 10 days measured twice per week; type: functional; settings: 240 h, read-out: TGI; outline: as §1
Mus musculus [20] = test: Toxicity in BALB/C mouse xenografted with human LS174T cells assessed as mortality at 18.75 to 75 mg/kg, bid administered for 10 days; type: organism-based; settings: in vivo, 240 h
Outline: (§4)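 Male BALB/C nude mice (18–20 g) kept under SPF conditions. LS-174T cells at 2.5×10^7 cells/mL injected subcutaneously into the right flank. Once tumors reached about 100 mm3, mice were randomized to groups of 6 (vehicle group n = 9) and dosed orally once or twice daily for 10 days. Controls received solvent. Body weight and tumor volume were measured twice weekly and deaths recorded.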

Mus musculus [21] = test: Toxicity in BALB/C mouse xenografted with human LS174T cells assessed as loss of body weight at 18.75 to 75 mg/kg, bid administered for 10 days measured twice per week; type: organism-based; settings: in vivo, 240 h; outline: as §4
LS174T [22] = test: Antitumor activity against human LS174T cells xenografted in BALB/C mouse assessed as tumor volume inhibition at 75 mg/kg, bid administered for 10 days measured twice per week; settings: 240 h, read-out: TGI
LS174T [23] = test: Antitumor activity against human LS174T cells xenografted in BALB/C mouse assessed as tumor volume inhibition at 18.75 mg/kg, bid administered for 10 days measured twice per week; type: functional; settings: 240 h, read-out: TGI; outline: as §1
LS174T [24] = test: Antitumor activity against human LS174T cells xenografted in BALB/C mouse assessed as tumor volume inhibition at 37.5 mg/kg, bid administered for 10 days measured twice per week; type: functional; settings: 240 h, read-out: TGI; outline: as §1
LS174T [25] = test: Potency index, ratio of GDC-0449 IC50 to compound IC50 for human LS174T cells; type: functional
PC-3 = test: Potency index, ratio of GDC-0449 IC50 to compound IC50 for human PC3 cells; type: functional
BXPC-3 = test: Potency index, ratio of GDC-0449 IC50 to compound IC50 for human BxPC3 cells; type: functional

Cc1ccc(CN2CCOCC2)cc1NC(=O)c1ccc(Nc2ncc(F)c(-c3ccc(OC(F)(F)F)cc3)n2)cc1
inhibition in vivo at 75 mg/kg (LS174T [1]): 14.4%
IC50 [2]: 0.00103 µM
Cmax [3]: 1010 ng/mL
Cmax [4]: 494 ng/mL
AUC(0-t) [5]: 2030 ng·h/mL
AUC(0-t) [6]: 4720 ng·h/mL
Vd [7]: 4.67 L/kg
Vd(app) (Rattus norvegicus): 12.03324 L/kg
clearance [8]: 7.75 mL/min/kg
CL/F [9]: 15.5 mL/min/kg
MRT last [10]: 4.85 h
MRT last [11]: 7.42 h
half-life [12]: 6.98 h
half-life [13]: 9.08 h
bioavailability [14]: 37.2%
IC50 (LS174T [15]): 9.1 µM
IC50 [16]: 11.6 µM
IC50 [17]: 14.5 µM
inhibition in vivo at 18.75 mg/kg (LS174T [18]): 18.4%
inhibition in vivo at 37.5 mg/kg (LS174T [19]): 17.3%
Activity (Mus musculus [20]): Non-toxic
Activity (Mus musculus [21]): Non-toxic
inhibition in vivo at 75 mg/kg (LS174T [22]): 33.1%
inhibition in vivo at 18.75 mg/kg (LS174T [23]): 34%
inhibition in vivo at 37.5 mg/kg (LS174T [24]): 34.9%
Ratio IC50 (LS174T [25]): 5
Ratio IC50 (PC-3): 5.8
Ratio IC50 (BXPC-3): 3
